ChEMBL document CHEMBL4390653, “Potential anti-herpes and cytotoxic action of novel semisynthetic digitoxigenin-derivatives” (Eur J Med Chem, 2019)

How the values were obtained:
[1] = Selectivity index, ratio of Cytotoxicity against African green monkey Vero cells assessed as reduction in cell viability after 48 hrs by SRB assay to Antiviral activity against Herpes simplex virus 2-333 infected in African green monkey Vero cells assessed as inhibition of viral replication after 48 hrs by naphthol blue-black staining-based plaque reduction assay; format: toxicity; settings: Vero cells infected with HSV-2 333, read-out: Ratio CC50/IC50
In short: (§1)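 Selectivity index = CC50 in Vero cells (SRB, 48 h) divided by plaque-reduction IC50 for the same virus strain.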

[2] = (§2) Selectivity index, ratio of Cytotoxicity against African green monkey Vero cells assessed as reduction in cell viability after 48 hrs by SRB assay to Antiviral activity against acyclovir-sensitive Herpes simplex virus 1 KOS infected in African green monkey Vero cells assessed as inhibition of viral replication after 48 hrs by naphthol blue-black staining-based plaque reduction assay; format: toxicity; settings: Vero cells infected with HSV-1 KOS, read-out: Ratio CC50/IC50; in short: as §1
Human alphaherpesvirus 2 = assay: Antiviral activity against Herpes simplex virus 2-333 infected in African green monkey Vero cells assessed as inhibition of viral replication after 48 hrs by naphthol blue-black staining-based plaque reduction assay; format: functional, organism-based; settings: Human alphaherpesvirus 2, 333, Vero
In short: (§3)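 Vero cells in MEM with 10% FBS, 37 °C, 5% CO2. Confluent monolayers (2.5 × 10^5 cells/well) infected with about 100 PFU for 1 h at 37 °C. Non-cytotoxic concentrations were added after infection. Cells were then PBS-washed and overlaid with MEM plus 1.5% carboxymethylcellulose, with or without compound, for 48 h. Fixed, naphthol blue-black stained, plaques counted under a stereomicroscope. IC50 versus untreated controls by nonlinear regression; mean of three independent experiments.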

A549 = assay: Cytotoxicity against human A549 cells assessed as inhibition of cell viability after 48 hrs by SRB assay; format: functional, cell-based; settings: A549, 48 h
Human alphaherpesvirus 1 [3] = assay: Antiviral activity against acyclovir-sensitive Herpes simplex virus 1 KOS infected in African green monkey Vero cells assessed as inhibition of viral replication after 48 hrs by naphthol blue-black staining-based plaque reduction assay; format: functional, organism-based; settings: Human alphaherpesvirus 1, strain KOS; in short: as §3
LNCaP = assay: Cytotoxicity against human LNCAP cells assessed as inhibition of cell viability after 48 hrs by SRB assay; format: functional, cell-based
In short: (§4)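 Cells seeded at 2.5 × 10^4 per well and exposed to a concentration range for 48 h, then SRB total-protein stain. PC3 grown in phenol-red-free DMEM with 1% glutamine; LNCaP in phenol-red-free RPMI 1640 with glutamine and non-essential amino acids. HCT-8 and H460 in RPMI 1640. MRC-5 (plus glutamine and non-essential amino acids) and primary gingival fibroblasts in DMEM. All media had 10% FBS, 37 °C, 5% CO2. Paclitaxel was the reference. IC50 versus untreated controls by nonlinear regression, three independent experiments.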

HCT-8 = assay: Cytotoxicity against human HCT8 cells assessed as inhibition of cell viability after 48 hrs by SRB assay; format: functional, cell-based; settings: HCT-8, 48 h; in short: as §4
Human alphaherpesvirus 1 [4] = assay: Antiviral activity against acyclovir-resistant Herpes simplex virus 1 29-R infected in African green monkey Vero cells assessed as inhibition of viral replication after 48 hrs by naphthol blue-black staining-based plaque reduction assay; format: functional, organism-based; in short: as §3
[5] = Cytotoxicity against African green monkey Vero cells assessed as reduction in cell viability after 48 hrs by SRB assay; format: cell-based; settings: chlorocebus sabaeus
In short: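 Vero cells in MEM with 10% FBS, seeded at 2.5 × 10^4 cells/well. Exposed to a range of concentrations for 48 h at 37 °C, 5% CO2, then sulforhodamine B total-protein staining. CC50 is the concentration reducing viability by 50% versus untreated controls, from nonlinear regression; mean ± SD of three independent experiments.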

PC-3 = assay: Cytotoxicity against human PC3 cells assessed as inhibition of cell viability after 48 hrs by SRB assay; format: functional, cell-based; settings: PC-3, 48 h; in short: as §4
[6] = as §2, with “acyclovir-resistant” for “acyclovir-sensitive”, “29-R” for “KOS”; format: toxicity; settings: Vero cells infected with HSV-1 29-R, read-out: Ratio CC50/IC50; in short: as §1
[7] = Inhibition of porcine cortex Na+/K+-ATPase alpha1/2/3 subunit using ATP as substrate preincubated for 30 mins followed by substrate addition and measured after 30 mins by malachite green reagent-based assay; set-up: species or system Sus scrofa
NCI-H460 = assay: Cytotoxicity against human H460 cells assessed as inhibition of cell viability after 48 hrs by SRB assay; format: functional, cell-based; settings: NCI-H460, 48 h; in short: as §4
[8] = Cytotoxicity against human HGF cells assessed as inhibition of cell viability after 48 hrs by SRB assay; format: cell-based; in short: as §4
MRC5 = assay: Cytotoxicity against human MRC5 cells assessed as inhibition of cell viability after 48 hrs by SRB assay; format: cell-based; settings: MRC5, 48 h; in short: as §4
[9] = Human alphaherpesvirus 1, 29-R, Vero, 48 h, read-out: IC50

Compound | selectivity ratio at 48 h [1] | selectivity ratio at 48 h [2] | IC50 (Human alphaherpesvirus 2) | IC50 (A549) | IC50 (Human alphaherpesvirus 1 [3]) | IC50 (LNCaP) | IC50 (HCT-8) | IC50 (Human alphaherpesvirus 1 [4]; [9]) | CC50 at 48 h [5] | IC50 (PC-3) | selectivity ratio at 48 h [6] | IC50 [7] | IC50 (NCI-H460) | IC50 [8] | IC50 (MRC5) | IC50 (Human alphaherpesvirus 1 [4]; vero)
C[C@]12CC[C@H](n3cc(CO[C@@H]4O[C@H](CO)[C@@H](O)[C@H](O)[C@H]4O)nn3)C[C@H]1CC[C@@H]1[C@@H]2CC[C@]2(C)[C@@H](C3=CC(=O)OC3)CC[C@]12O | > 140 | > 108 | 2.14 µM | 2.03 µM | 2.79 µM | 4.69 µM | 3.7 µM | 2.71 µM | > 300 µM | 2.35 µM | > 111 | – | – | – | – | –
CC(=O)OC[C@H]1O[C@@H](OCc2cn([C@H]3CC[C@@]4(C)[C@H](CC[C@@H]5[C@@H]4CC[C@]4(C)[C@@H](C6=CC(=O)OC6)CC[C@]54O)C3)nn2)[C@H](OC(C)=O)[C@@H](OC(C)=O)[C@@H]1OC(C)=O | 75.1 | 45.5 | 3.8 µM | 3.74 µM | 6.27 µM | 7.32 µM | 3.57 µM | 2.11 µM | 286 µM | 7.05 µM | 135 | – | – | – | – | –
C[C@]12CC[C@H](n3cc(CO[C@@H]4O[C@H](CO)[C@@H](O[C@H]5O[C@H](CO)[C@@H](O)[C@H](O)[C@H]5O)[C@H](O)[C@H]4O)nn3)C[C@H]1CC[C@@H]1[C@@H]2CC[C@]2(C)[C@@H](C3=CC(=O)OC3)CC[C@]12O | 35.2 | 34.3 | 4.18 µM | 2.86 µM | 4.29 µM | 5.24 µM | 5.43 µM | 3.24 µM | 147 µM | 2.74 µM | 45.4 | – | – | – | – | –
C[C@]12CC[C@H](NC(=O)CCl)C[C@H]1CC[C@@H]1[C@@H]2CC[C@]2(C)[C@@H](C3=CC(=O)OC3)CC[C@]12O | 61.3 | 122 | 1.37 µM | 1.17 µM | 0.69 µM | 1.96 µM | 1.45 µM | 0.34 µM | 84 µM | 1.92 µM | 247 | – | – | – | – | –
C[C@]12CC[C@H](n3cc(CO[C@@H]4O[C@H](CO)[C@H](O)[C@H](O)[C@H]4O)nn3)C[C@H]1CC[C@@H]1[C@@H]2CC[C@]2(C)[C@@H](C3=CC(=O)OC3)CC[C@]12O | 234 | 296 | 1.24 µM | 2.19 µM | 0.98 µM | 7.49 µM | 2.58 µM | 0.92 µM | 290 µM | 2.75 µM | 315 | – | – | – | – | –
C[C@]12CC[C@H](NC(=O)CBr)C[C@H]1CC[C@@H]1[C@@H]2CC[C@]2(C)[C@@H](C3=CC(=O)OC3)CC[C@]12O | – | – | – | 1.4 µM | – | 3.42 µM | 1.74 µM | – | 36.1 µM | 1.7 µM | – | – | – | – | – | –
CC(=O)OC[C@H]1O[C@H](OCc2cn([C@H]3CC[C@@]4(C)[C@H](CC[C@@H]5[C@@H]4CC[C@]4(C)[C@@H](C6=CC(=O)OC6)CC[C@]54O)C3)nn2)[C@@H](OC(C)=O)[C@@H](OC(C)=O)[C@@H]1OC(C)=O | 86.4 | 39 | 4.55 µM | 1.57 µM | 10.1 µM | 3.13 µM | 1.9 µM | 6.01 µM | 393 µM | 2.92 µM | 65.4 | 4.46 µM | 1.59 µM | – | – | –
C[C@]12CC[C@H](n3cc(CO[C@H]4O[C@H](CO)[C@@H](O)[C@H](O)[C@@H]4O)nn3)C[C@H]1CC[C@@H]1[C@@H]2CC[C@]2(C)[C@@H](C3=CC(=O)OC3)CC[C@]12O | > 732 | > 546 | 0.41 µM | 0.58 µM | 0.55 µM | 1.66 µM | 1.02 µM | 0.37 µM | > 300 µM | 0.58 µM | > 811 | 5.47 µM | 0.24 µM | 1.41 µM | 0.36 µM | –
C[C@]12CC[C@H](NC(=O)CN3CCC(c4ccccc4)CC3)C[C@H]1CC[C@@H]1[C@@H]2CC[C@]2(C)[C@@H](C3=CC(=O)OC3)CC[C@]12O | 228 | 254 | 0.49 µM | 1.43 µM | 0.44 µM | 1.72 µM | 0.3 µM | 0.2 µM | 112 µM | 0.7 µM | 560 | 6.59 µM | 0.32 µM | – | – | –
C[C@]12CC[C@H](NC(=O)CNc3ccc(Cl)cc3)C[C@H]1CC[C@@H]1[C@@H]2CC[C@]2(C)[C@@H](C3=CC(=O)OC3)CC[C@]12O | 224 | 208 | 1.4 µM | 1.38 µM | 1.51 µM | 1.28 µM | 1.68 µM | 1.8 µM | 314 µM | 1.18 µM | 174 | 10.8 µM | 1.14 µM | – | – | –
CC(=O)OC[C@H]1O[C@@H](OCc2cn([C@H]3CC[C@@]4(C)[C@H](CC[C@@H]5[C@@H]4CC[C@]4(C)[C@@H](C6=CC(=O)OC6)CC[C@]54O)C3)nn2)[C@H](OC(C)=O)[C@@H](OC(C)=O)[C@H]1OC(C)=O | – | – | – | 3.94 µM | – | 11.3 µM | 5.91 µM | – | 216 µM | 6.23 µM | – | – | – | – | – | –
CC(=O)OC[C@H]1O[C@H](O[C@H]2[C@H](OC(C)=O)[C@@H](OC(C)=O)[C@H](OCc3cn([C@H]4CC[C@@]5(C)[C@H](CC[C@@H]6[C@@H]5CC[C@]5(C)[C@@H](C7=CC(=O)OC7)CC[C@]65O)C4)nn3)O[C@@H]2COC(C)=O)[C@H](OC(C)=O)[C@@H](OC(C)=O)[C@@H]1OC(C)=O | 18.5 | 6.86 | 9.75 µM | 12 µM | 26.3 µM | 23.8 µM | 9.51 µM | 33.4 µM | 181 µM | 29.5 µM | 5.42 | – | – | – | – | –
Nc1nc2c(ncn2COCCO)c(=O)[nH]1 [ACYCLOVIR] | > 619 | > 1450 | 3.23 µM | – | 1.38 µM | – | – | – | > 2000 µM | – | – | – | – | – | – | Not Active
C[C@]12CC[C@H](O)C[C@H]1CC[C@@H]1[C@@H]2CC[C@]2(C)[C@@H](C3=CC(=O)OC3)CC[C@]12O [DIGITOXIGENIN] | 8.53 | 25.3 | 3.23 µM | 1.68 µM | 1.09 µM | 3.7 µM | 2.48 µM | 1.02 µM | 27.5 µM | 2.41 µM | 27 | – | 0.92 µM | 1.47 µM | 1.16 µM | –
CC(=O)O[C@H]1C(=O)[C@@]2(C)[C@H]([C@H](OC(=O)c3ccccc3)[C@]3(O)C[C@H](OC(=O)[C@H](O)[C@@H](NC(=O)c4ccccc4)c4ccccc4)C(C)=C1C3(C)C)[C@]1(OC(C)=O)CO[C@@H]1C[C@@H]2O [PACLITAXEL] | – | – | – | 0.11 µM | – | 21 µM | 0.17 µM | – | – | 0.67 µM | – | – | 0.08 µM | > 200 µM | > 200 µM | –
